Reference: paper PMC7145530 (Nucleic Acids Research, 2019)
Like-named read-outs stand apart in the source and are kept apart here.

Columns and labels:
[1] = biological target: T1, ALKBH3 (Homo sapiens, UniProt Q96Q83); test: Demethylation assay by direct detection of formaldehyde; type: biochemical; details: ferrozine 1 mM or succinate 5 mM; ALKBH3 0.2 μM, RAD51C 4.0 μM
T1 sequence (Q96Q83 1-286): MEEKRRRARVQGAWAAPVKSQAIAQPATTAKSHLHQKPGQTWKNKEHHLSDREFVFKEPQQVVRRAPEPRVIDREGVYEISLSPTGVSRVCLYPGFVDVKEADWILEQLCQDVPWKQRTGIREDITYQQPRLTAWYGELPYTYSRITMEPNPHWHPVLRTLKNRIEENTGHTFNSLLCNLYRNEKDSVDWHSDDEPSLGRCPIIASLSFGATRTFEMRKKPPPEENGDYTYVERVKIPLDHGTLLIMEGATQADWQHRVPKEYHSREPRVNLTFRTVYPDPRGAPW

[2] = biological target: T1, ALKBH3; test: Isothermal titration calorimetry; type: binding; details: ITC, 25°C; 1 mM peptide into 15 μM ALKBH3
[3] = test system: ALKBH2; test: Yeast two-hybrid with ALKBH2; type: binding, human; details: strain pJ69-4A; growth on dropout plates and lacZ reporter
Procedure, shortened: (§1)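 Full-length ALKBH2 or ALKBH3 fused to Gal4 binding domain (pGBKT7) was co-transformed with Gal4 activation domain (pACT2) fusions of RAD51, RAD51B, RAD51C, RAD51D, XRCC2 or XRCC3, or empty vectors. Transformants were selected on SD -Leu -Trp plates at 30°C for 2–3 days, then spotted on -His (triple) or -His -Ade (quadruple) dropout plates. lacZ was scored qualitatively by X-gal filter assay.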

[4] = biological target: T1, ALKBH3; test: Yeast two-hybrid with ALKBH3; type: binding; details: strain pJ69-4A; growth on dropout plates and lacZ reporter
Procedure, shortened: as §1

[5] = test system: RAD51C; test: Yeast two-hybrid of ALKBH3 fragments with RAD51C; type: binding, human; details: ALKBH3 fragments (pGBKT7) with pACT2-RAD51C
Procedure, shortened: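 Yeast co-transformed with Gal4 binding-domain (pGBKT7) and activation-domain constructs were plated on SD −Leu −Trp at 30°C for 2–3 days. HIS and ADE2 reporters were scored by spotting onto −Leu −Trp −His or −Leu −Trp −His −Ade plates. lacZ was checked qualitatively by X-gal filter assay.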

[6] = biological target: T2, His-tagged RAD51C (HIS-RAD51C) (human, UniProt O43502 1-376); test: pull-down
T2 sequence (looked up): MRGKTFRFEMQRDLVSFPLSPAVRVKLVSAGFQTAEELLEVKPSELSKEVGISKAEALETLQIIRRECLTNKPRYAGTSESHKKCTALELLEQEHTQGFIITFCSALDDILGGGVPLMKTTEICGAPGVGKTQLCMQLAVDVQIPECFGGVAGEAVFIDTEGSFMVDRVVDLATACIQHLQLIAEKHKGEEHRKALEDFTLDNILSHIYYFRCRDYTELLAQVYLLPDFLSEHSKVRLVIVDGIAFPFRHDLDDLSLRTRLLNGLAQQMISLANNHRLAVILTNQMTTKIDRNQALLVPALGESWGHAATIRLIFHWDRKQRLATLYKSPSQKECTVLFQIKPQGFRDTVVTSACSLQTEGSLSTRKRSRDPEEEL

[7] = biological target: T1, ALKBH3; details: ssDNA substrate; cited from earlier work
[8] = biological target: T1, ALKBH3; test: Steady-state; type: biochemical; details: 3′-tailed DNA 0.6–9.6 μM, ALKBH3 0.2 μM, RAD51C or RAD51CΔ42–52 4 μM, FDH-coupled
[9] = biological target: T3, ALKBH3 protein (recombinant, used for ITC) (human, UniProt Q96Q83 1-286); test: ITC
T3 sequence (looked up): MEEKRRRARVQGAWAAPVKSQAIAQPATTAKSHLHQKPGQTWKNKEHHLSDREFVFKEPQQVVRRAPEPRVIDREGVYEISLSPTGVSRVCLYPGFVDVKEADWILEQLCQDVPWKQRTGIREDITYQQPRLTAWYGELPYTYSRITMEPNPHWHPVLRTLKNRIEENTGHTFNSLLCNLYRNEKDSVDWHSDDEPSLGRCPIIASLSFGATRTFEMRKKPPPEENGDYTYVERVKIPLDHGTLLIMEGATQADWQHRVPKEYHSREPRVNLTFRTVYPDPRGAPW

O=S(=O)([O-])c1ccc(-c2nnc(-c3ccccn3)nc2-c2ccc(S(=O)(=O)[O-])cc2)cc1.[Na+].[Na+] [ferrozine, reference compound]
inhibition of ALKBH3 with RAD51C present [1]: presence of RAD51C could not alleviate the inhibitory effect of ferrozine and succinate

O=C(O)CCC(=O)O [succinate, reference compound]
inhibition of ALKBH3 with RAD51C present [1]: presence of RAD51C could not alleviate the inhibitory effect of ferrozine and succinate

QTAEELLEV [p33–41]
binding to ALKBH3 [2]: failed to bind ALKBH3 under these conditions

RAD51: human recombinase RAD51
yeast two-hybrid interaction with ALKBH2 [3]: could not detect any interaction
yeast two-hybrid interaction with ALKBH3 [4]: not with RAD51

B1: RAD51CΔ53–66 (protein)
chain: MRGKTFRFEMQRDLVSFPLSPAVRVKLVSAGFQTAEELLEVKPSELSKEVGIECLTNKPRYAGTSESHKKCTALELLEQEHTQGFIITFCSALDDILGGGVPLMKTTEICGAPGVGKTQLCMQLAVDVQIPECFGGVAGEAVFIDTEGSFMVDRVVDLATACIQHLQLIAEKHKGEEHRKALEDFTLDNILSHIYYFRCRDYTELLAQVYLLPDFLSEHSKVRLVIVDGIAFPFRHDLDDLSLRTRLLNGLAQQMISLANNHRLAVILTNQMTTKIDRNQALLVPALGESWGHAATIRLIFHWDRKQRLATLYKSPSQKECTVLFQIKPQGFRDTVVTSACSLQTEGSLSTRKRSRDPEEEL
modifications: left off: Gal4 activation domain, end not stated, kept
yeast two-hybrid interaction with ALKBH3 [4]: remained unaffected

B2: ALKBH3 (amino acids 175–286): C-terminal segment of ALKBH3 (protein)
chain: SLLCNLYRNEKDSVDWHSDDEPSLGRCPIIASLSFGATRTFEMRKKPPPEENGDYTYVERVKIPLDHGTLLIMEGATQADWQHRVPKEYHSREPRVNLTFRTVYPDPRGAPW
modifications: left off: Gal4 DNA-binding domain, end not stated, kept
yeast two-hybrid interaction with RAD51C [5]: interacted with RAD51C

B3: ΔNTD: remaining amino acid residues (67–376) of RAD51C (protein)
chain: ECLTNKPRYAGTSESHKKCTALELLEQEHTQGFIITFCSALDDILGGGVPLMKTTEICGAPGVGKTQLCMQLAVDVQIPECFGGVAGEAVFIDTEGSFMVDRVVDLATACIQHLQLIAEKHKGEEHRKALEDFTLDNILSHIYYFRCRDYTELLAQVYLLPDFLSEHSKVRLVIVDGIAFPFRHDLDDLSLRTRLLNGLAQQMISLANNHRLAVILTNQMTTKIDRNQALLVPALGESWGHAATIRLIFHWDRKQRLATLYKSPSQKECTVLFQIKPQGFRDTVVTSACSLQTEGSLSTRKRSRDPEEEL
modifications: left off: Gal4 activation domain, end not stated, kept
yeast two-hybrid interaction with ALKBH3 [4]: completely abrogated the interaction

B4: RAD51C-NTD: NTD consisting of 1–66 amino acid residues (protein)
chain: MRGKTFRFEMQRDLVSFPLSPAVRVKLVSAGFQTAEELLEVKPSELSKEVGISKAEALETLQIIRR
modifications: left off: Gal4 activation domain, end not stated, kept
yeast two-hybrid interaction with ALKBH3 [4]: robust interaction

B5: RAD51CΔ33–41 (protein)
chain: MRGKTFRFEMQRDLVSFPLSPAVRVKLVSAGFKPSELSKEVGISKAEALETLQIIRRECLTNKPRYAGTSESHKKCTALELLEQEHTQGFIITFCSALDDILGGGVPLMKTTEICGAPGVGKTQLCMQLAVDVQIPECFGGVAGEAVFIDTEGSFMVDRVVDLATACIQHLQLIAEKHKGEEHRKALEDFTLDNILSHIYYFRCRDYTELLAQVYLLPDFLSEHSKVRLVIVDGIAFPFRHDLDDLSLRTRLLNGLAQQMISLANNHRLAVILTNQMTTKIDRNQALLVPALGESWGHAATIRLIFHWDRKQRLATLYKSPSQKECTVLFQIKPQGFRDTVVTSACSLQTEGSLSTRKRSRDPEEEL
modifications: left off: Gal4 activation domain, end not stated, kept
yeast two-hybrid interaction with ALKBH3 [4]: partially affected

B6: GST-ALKBH3 fusion protein (natural protein, human, UniProt Q96Q83 1-286, looked up)
chain: MEEKRRRARVQGAWAAPVKSQAIAQPATTAKSHLHQKPGQTWKNKEHHLSDREFVFKEPQQVVRRAPEPRVIDREGVYEISLSPTGVSRVCLYPGFVDVKEADWILEQLCQDVPWKQRTGIREDITYQQPRLTAWYGELPYTYSRITMEPNPHWHPVLRTLKNRIEENTGHTFNSLLCNLYRNEKDSVDWHSDDEPSLGRCPIIASLSFGATRTFEMRKKPPPEENGDYTYVERVKIPLDHGTLLIMEGATQADWQHRVPKEYHSREPRVNLTFRTVYPDPRGAPW
binding result [6]: binds

B7: ALKBH3: human oxidative demethylase ALKBH3, tag-less recombinant (protein)
chain: MEEKRRRARVQGAWAAPVKSQAIAQPATTAKSHLHQKPGQTWKNKEHHLSDREFVFKEPQQVVRRAPEPRVIDREGVYEISLSPTGVSRVCLYPGFVDVKEADWILEQLCQDVPWKQRTGIREDITYQQPRLTAWYGELPYTYSRITMEPNPHWHPVLRTLKNRIEENTGHTFNSLLCNLYRNEKDSVDWHSDDEPSLGRCPIIASLSFGATRTFEMRKKPPPEENGDYTYVERVKIPLDHGTLLIMEGATQADWQHRVPKEYHSREPRVNLTFRTVYPDPRGAPW
modifications: left off: Gal4 DNA-binding domain, end not stated, kept
Km [7]: 1.9 µM
kcat/KM [7]: 14500 M⁻¹ s⁻¹
Km [8]: 1.4 µM

KPSELSKEVGI [synthetic peptide p42–52 of RAD51C]
Kd [9]: 4 µM
stoichiometry N [9]: 1

B8: RAD51CΔ19–32 (protein)
chain: MRGKTFRFEMQRDLVSFPQTAEELLEVKPSELSKEVGISKAEALETLQIIRRECLTNKPRYAGTSESHKKCTALELLEQEHTQGFIITFCSALDDILGGGVPLMKTTEICGAPGVGKTQLCMQLAVDVQIPECFGGVAGEAVFIDTEGSFMVDRVVDLATACIQHLQLIAEKHKGEEHRKALEDFTLDNILSHIYYFRCRDYTELLAQVYLLPDFLSEHSKVRLVIVDGIAFPFRHDLDDLSLRTRLLNGLAQQMISLANNHRLAVILTNQMTTKIDRNQALLVPALGESWGHAATIRLIFHWDRKQRLATLYKSPSQKECTVLFQIKPQGFRDTVVTSACSLQTEGSLSTRKRSRDPEEEL
modifications: left off: Gal4 activation domain, end not stated, kept
yeast two-hybrid interaction with ALKBH3 [4]: remained unaffected

B9: RAD51CΔ1–18 (protein)
chain: LSPAVRVKLVSAGFQTAEELLEVKPSELSKEVGISKAEALETLQIIRRECLTNKPRYAGTSESHKKCTALELLEQEHTQGFIITFCSALDDILGGGVPLMKTTEICGAPGVGKTQLCMQLAVDVQIPECFGGVAGEAVFIDTEGSFMVDRVVDLATACIQHLQLIAEKHKGEEHRKALEDFTLDNILSHIYYFRCRDYTELLAQVYLLPDFLSEHSKVRLVIVDGIAFPFRHDLDDLSLRTRLLNGLAQQMISLANNHRLAVILTNQMTTKIDRNQALLVPALGESWGHAATIRLIFHWDRKQRLATLYKSPSQKECTVLFQIKPQGFRDTVVTSACSLQTEGSLSTRKRSRDPEEEL
modifications: left off: Gal4 activation domain, end not stated, kept
yeast two-hybrid interaction with ALKBH3 [4]: remained unaffected
